# Source: PubChem (The Scripps Research Institute Molecular Screening Center)
# Rows were chosen to be rich in hits. Some 1.6% of all compounds tested hit in one or more screens of this group.
# S1P2 antag = blocks the human S1P2 receptor | O95136 | inhibition, % at 5 µM | 97,000 tested, 0.21% active | cell-based S1P2 antagonist assay, inhibition at 5 uM; in the data active = inhibition above about 45%;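 also: CRE beta-lactamase reporter cells expressing human S1P2 stimulated with S1P; 0% = agonist at EC80 alone and 100% = agonist plus reference antagonist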
# Target sequence (O95136 whole entry, looked up): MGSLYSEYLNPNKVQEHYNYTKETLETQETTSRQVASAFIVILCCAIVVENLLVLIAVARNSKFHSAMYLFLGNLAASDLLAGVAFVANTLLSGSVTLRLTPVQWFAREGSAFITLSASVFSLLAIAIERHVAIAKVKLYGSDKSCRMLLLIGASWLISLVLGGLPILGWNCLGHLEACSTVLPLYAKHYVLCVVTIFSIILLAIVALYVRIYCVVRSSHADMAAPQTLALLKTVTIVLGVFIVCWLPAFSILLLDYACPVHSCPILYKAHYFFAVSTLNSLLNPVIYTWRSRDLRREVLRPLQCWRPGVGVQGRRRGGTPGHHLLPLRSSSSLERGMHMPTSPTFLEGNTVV
# Rev-RRE block = disrupts HIV-1 Rev binding to RRE RNA; P05866; Rev peptide-RRE RNA binding, FRET; inhibition, % at 8 µM; 97,000 tested, 0.79% active; AID 704;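 active = inhibition above the screen-wide mean plus 3 SD, cut at about 35% in these data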;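 also: 0% = median DMSO wells and 100% = median Neomycin B control wells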
# Target sequence (P05866 whole entry, looked up): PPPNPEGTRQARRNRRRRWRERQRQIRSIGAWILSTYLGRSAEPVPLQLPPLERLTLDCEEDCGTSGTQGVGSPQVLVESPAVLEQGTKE
#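 System: Cy5-labelled duplex RRE RNA binding fluorescein-labelled HIV Rev peptide; Signal: fluorescein-to-Cy5 FRET, 480 nm excitation; Also added: labelled Rev peptide; Compound: one concentration, 8 µM nominal; Buffer or medium: HEPES pH 7.5 salt buffer with EDTA; Read-out: % inhibition of FRET ratio versus controls; Schedule: 5 min preincubation and 15 min binding, 25 °C.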
# GALR2 blocker = antagonists of human galanin receptor 2 (GALR2) | O43603 | GALR2-expressing cells, antagonist mode | inhibition, % at 4 µM | 140,000 tested, 0.39% active | AID 828;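 also: cells stimulated with galanin 1-16 at roughly its EC80; 0% = agonist challenge control and 100% = basal control without agonist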
# GALR2 ag = GALR2 (human) receptor agonism; O43603; GALR2-expressing cells, agonist activation read-out; activation, % (no concentration beside the values); 140,000 tested, 0.48% active; in the data active = activation above about 5%, passing the limit was not always enough;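 also: 0% = vehicle buffer wells and 100% = reference agonist at full effect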
# S1P2 agonist = activates the human S1P2 receptor. activation, % at 4.5 µM. S1P2-expressing cell line, agonist reporter read-out. AID 729. O95136. 97,000 tested, 0.46% active; in the data active = activation above about 16%;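 also: 0% = vehicle low control and 100% = maximal reference agonist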
# GALR2 ag confirm = confirmation of human galanin receptor 2 (GALR2) agonists. shares compounds with GALR2 ag. 460 tested, 10% active. GALR2-expressing cells, agonist activation. activation, % at 5.6 µM; in the data active = activation above about 8.4%;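 also: 0% = buffer-only vehicle wells and 100% = full reference agonist response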
# BLA activ ctr = counter-screen for GALR2 agonists: beta-lactamase reporter activators. shares compounds with GALR2 ag. CHO NFAT-bla reporter, beta-lactamase FRET activation. activation, % at 5.6 µM. 460 tested, 10% active;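 active = activation above the screen-wide mean activation plus 3 SD, cut at about 8% in these data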;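 also: 0% = DMSO with PBS wells and 100% = thapsigargin positive control wells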
# GALR2 ant conf = GALR2 (human) antagonism confirmed | shares compounds with GALR2 blocker | 480 tested, 60% active | AID 866 | GALR2-expressing cells, antagonist mode, inhibition | inhibition, % at 4 µM;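 also: cells stimulated with galanin at about its EC80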
# BLA inhib ctr = counter-screen for GALR2 antagonists: beta-lactamase reporter inhibitors; shares compounds with GALR2 blocker; CHO NFAT-BLA reporter, beta-lactamase FRET, thapsigargin-stimulated; inhibition, % at 4.2 µM; 480 tested, 36% active; AID 867;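 active = inhibition above the mean inhibition across tested compounds plus 3 SD, cut at about 27% in these data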;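 also: 0% = 500 nM thapsigargin stimulated wells and 100% = unstimulated BSA only wells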
# An asterisk follows results filed as active; · = no result shown. Rule as the data show it, unless noted: active = inhibition above about 27%; inactive = the rest.
SMILES,S1P2 antag,Rev-RRE block,GALR2 blocker,GALR2 ag,S1P2 agonist,GALR2 ag confirm,BLA activ ctr,others
CCC1(CC)C(=N)N(C)C(=O)NC1=O,·,·,-3.6,0.2,·,·,·,
Cc1nc2nc(SCC(=O)N3CCC4(CC3)OCCO4)nn2c(C)c1Cc1ccccc1,-25.1,1.9,-0.7,-1.4,-3.2,·,·,
Nc1c(C(=O)NCc2ccco2)c2nc3ccccc3nc2n1Cc1ccccc1,·,·,6.7,5.1*,·,·,·,
O=C(Nc1ccc(Cl)cc1)Nc1nccs1,13.1,11.3,14.2,0.3,52.8*,·,·,
CC(C)N1CCN(c2ccc(O)cc2)CC1,·,·,-4.8,-1.7,·,·,·,
Nc1cc(Cl)c2nonc2c1[N+](=O)[O-],·,·,37.1*,4.3,·,·,·,GALR2 ant conf=35.4*;BLA inhib ctr=12.1
CCN(CC)c1ccc(C=C2C(=O)N(C)C(=S)N(C)C2=O)o1,·,·,8.3,-1.4,·,·,·,
O=c1c2ccccc2nc(-c2ccc(-c3ccccc3)cc2)n1-c1ccncc1,-17.8,6.4,-3.0,-1.4,-2.4,·,·,
COc1ccc(/C=C2/C(=O)NC(=S)N(C3CC3)C2=O)cc1CN1C(=O)c2ccccc2C1=O,·,·,9.3,0.2,·,·,·,
CCCCn1c(NS(=O)(=O)c2ccc(C)cc2)c(C(=O)OCC)c2nc3ccccc3nc21,·,·,-8.0,7.0*,·,·,·,
CCOC(=O)c1c(-n2c(C)cc(C=C3C(=O)NC(=S)NC3=O)c2C)sc2c1CCCC2,30.0,41.2*,-4.5,-2.6,-4.0,·,·,
Cc1ccn2nc(S(=O)(=O)Nc3c(F)cccc3F)nc2n1,·,·,3.3,-0.2,·,·,·,
CC(=O)OC1(c2ccc(C)cc2)CN2CCC1c1ccccc12 (centres undefined),2.0,0.4,39.0*,-2.4,-4.3,·,·,GALR2 ant conf=17.2;BLA inhib ctr=14.2
CC(C(=O)c1c[nH]c2ccccc12)N1CCc2ccccc2C1 (centres undefined),1.3,14.0,6.0,-2.1,-8.4,·,·,
Cc1cccc(C)c1NC(=O)CN(C)CC(=O)Nc1ccc(C#N)c(Cl)c1,-14.4,9.1,8.1,-1.0,-3.0,·,·,
CC(=O)OC(C)(C)/C=C/C(=O)[C@](C)(O)[C@H]1[C@H](O)C[C@@]2(C)[C@@H]3CC=C4[C@H](C[C@H](O)C(=O)C4(C)C)[C@]3(C)C(=O)C[C@]12C,·,·,72.2*,-2.8,·,·,·,GALR2 ant conf=86.9*;BLA inhib ctr=102.4*
Cn1c(C(=O)O)c(CC(=O)N2CCN(Cc3ccccc3)CC2)c2ccccc21,14.9,8.8,-8.3,-2.3,-6.3,·,·,
c1cncc(C2CC(c3cccs3)n3ncnc3N2)c1 (centres undefined),·,·,7.0,-2.0,·,·,·,
COc1cc(/C=C/[N+](=O)[O-])ccc1O,·,·,52.3*,-2.0,·,·,·,GALR2 ant conf=55.4*;BLA inhib ctr=22.7
COc1ccc(OCC(=O)Nc2ccc(Cl)cc2C(=O)c2ccccc2)cc1,-5.0,9.6,-13.8,9.8,-2.2,-0.6,-3.4,
C=CCn1c(O)c(/C=C2/C=CC=N2)c(=O)[nH]c1=O,·,·,34.6*,-0.9,·,·,·,GALR2 ant conf=24.7;BLA inhib ctr=10.1
CC1=CC(=O)C2=C(C)CC(O)C3C(C)C(=O)OC3C12 (centres undefined),5.0,0.6,0.2,-1.4,-3.1,·,·,
CCOC(=O)c1c(NC(=O)c2c(N)n(CCCOC)c3nc4ccccc4nc23)sc2c1CCCC2,-2.1,7.4,3.4,-2.3,-7.2,·,·,
